Measured values pooled from the literature.
Protocols differ between the studies behind these lines.
Genome polyprotein protease: Genome polyprotein, protease (ZIKV, UniProt A0A024B7W1)
NR1H2: Oxysterols receptor LXR-beta (NR1H2, Homo sapiens, UniProt P55055)
Adra1a: Alpha-1A adrenergic receptor (Adra1a, Rattus norvegicus, UniProt P43140)
DPP9: Dipeptidyl peptidase 9 (DPP9, Homo sapiens, UniProt Q86TI2)
CTSB: Cathepsin B (CTSB, Homo sapiens, UniProt P07858)

Structure (SMILES)	target	test	conditions	inhibition [%]
Cn1cc(-c2cccc(N3CCc4c(sc5c4CC(C)(C)C5)C3=O)c2CO)cc(Nc2ccncn2)c1=O	Cyclin-dependent kinase 8, with cyclin C (CDK8, Homo sapiens, UniProt P49336)	enzyme activity, inhibitor	1 µM	-1
Oc1cccc(O)c1O	Genome polyprotein protease	enzyme activity, inhibitor, FRET	100 µM, pH 7	11
C#Cc1n[nH]c2c(-c3cn(C(C)c4ccccn4)c(=O)[nH]c3=O)cc(F)cc12 (stereo not drawn)	Dual specificity protein kinase CLK3 (CLK3, Homo sapiens, UniProt P49761)	enzyme activity, inhibitor	1 µM	8.3
O=C1N=C(N2CCCCN2)S/C1=C\c1ccc(F)cc1O	5-hydroxytryptamine receptor 6 (HTR6, Homo sapiens, UniProt P50406)	ligand displacement, radioligand	10 µM	< 10
Cc1ncc(C)n2nc(/C=C/c3nc(N4CCCC4)cc(N4CCOCC4)n3)nc12	NR1H2	cell-free assay	10 µM	-19
CCCCCCCCCCCC(=O)OC[C@@H](COP(=O)(O)OCCNC(=O)c1ccc(Cn2c(=O)[nH]c3c(N)nc(OCCOC)nc32)cc1)OC(=O)CCCCCCCCCCC	Adra1a	ligand displacement, radioligand	10 µM	-11
C[C@@H]1O[C@@H](OC[C@H]2O[C@@H](Oc3c(-c4ccc(O)c(O)c4)oc4cc(O)cc(O)c4c3=O)[C@H](O)[C@@H](O)[C@@H]2O)[C@H](O)[C@H](O)[C@H]1O	Genome polyprotein protease	enzyme activity, inhibitor	200 µM, pH 8.5	95.4
COc1cc(Nc2ncc(F)c(Nc3ccc4c(n3)NC(=O)C(C)(C)O4)n2)cc(OC)c1OC	SNF-related serine/threonine-protein kinase (SNRK, Homo sapiens, UniProt Q9NRH2)	binding	10 µM	7
CCN(CC)CCCC[C@H](NC(=O)[C@H](CC(C)C)NC(=O)[C@H](C)NC(=O)[C@H](Cc1ccccc1)NC(=O)c1ccc(C(C)(C)C)cc1)C(=O)N[C@@H](CO)C(=O)OC	5-hydroxytryptamine receptor 7 (HTR7, Homo sapiens, UniProt P34969)	ligand displacement, radioligand	10 µM	8
C[C@H](C(=O)N[C@H]1COc2ccccc2[C@@H]1S(C)(=O)=O)c1ccc(F)cc1	Voltage-dependent N-type calcium channel subunit alpha-1B (Cacna1b, Rattus norvegicus, UniProt Q02294)	cell-free assay	10 µM	11
O=C(O)c1cc(O)c(O)c(O)c1	Genome polyprotein protease	enzyme activity, inhibitor, FRET	100 µM, pH 7	15
OC(CCN1CC=C(c2ccc(F)cc2)CC1)c1ccc(F)c2ccccc12 (stereo not drawn)	Plasmepsin II (Plasmodium falciparum, UniProt P46925)	enzyme activity, inhibitor	5 µM	18
N#Cc1ccc(NCCNCC(=O)N2N=CCC2C#N)nc1 (stereo not drawn)	DPP9	enzyme activity, inhibitor	0.1 µM	0
Cn1cc(-c2cc(F)cc(N3CCn4c(cc5c4CCCC5)C3=O)c2CO)cc(Nc2ccc(N3CCN(C4COC4)CC3)cn2)c1=O	MAP kinase-activated protein kinase 3 (MAPKAPK3, Homo sapiens, UniProt Q16644)	enzyme activity, inhibitor	0.1 µM	9
C#Cc1n[nH]c2c(-c3cn([C@@H](C)c4ccccc4)c(=O)[nH]c3=O)cc(F)cc12	Cyclin-dependent kinase 2, with cyclin E1 (CDK2, Homo sapiens, UniProt P24941)	enzyme activity, inhibitor	0.1 µM	-4.8
COc1ccc(-c2oc3c(CC=C(C)C)c(O)cc(O)c3c(=O)c2O)cc1	Genome polyprotein protease	enzyme activity, inhibitor, FRET	100 µM, pH 7	19
CCOC(=O)c1ccc(OC(=O)CCCCCNC(=N)N)cc1	DPP9	enzyme activity, inhibitor	10 µM	14
CC(C)N1CCC[C@H]1CNC(=O)c1cn(C2CCCC2)c(=O)c2c1c1ccccc1n2C	Adra1a	ligand displacement, radioligand	10 µM	16
CC(C)C[C@H](NC(=O)[C@H]1O[C@@H]1C(=O)O)C(=O)NCCCCN=C(N)N	CTSB	enzyme activity, inhibitor	5 nM	77
O=c1c(O)c(-c2cc(O)c(O)c(O)c2)oc2cc(O)cc(O)c12	Genome polyprotein protease	enzyme activity, inhibitor, FRET	100 µM, pH 7	88
CN(C)C(=O)COC(=O)Cc1ccc(OC(=O)c2ccc(NC(=N)N)cc2)cc1	CTSB	enzyme activity, inhibitor	10 µM	0
C[C@@H]1O[C@@H](O[C@H]2[C@H](Oc3cc(O)c4c(c3)O[C@H](c3ccc(O)cc3)CC4=O)O[C@H](CO)[C@@H](O)[C@@H]2O)[C@H](O)[C@H](O)[C@H]1O	Genome polyprotein protease	enzyme activity, inhibitor, FRET	100 µM, pH 7	12.5
N=C(N)c1ccc2cc(OC(=O)c3ccc(N=C(N)N)cc3)ccc2c1	Ubiquitin carboxyl-terminal hydrolase 14 (USP14, Homo sapiens, UniProt P54578)	enzyme activity, inhibitor	10 µM	0
O=C(Nc1cccnn1)N1CCN([C@@H]2CCOc3cc(C(F)(F)F)ccc32)CC1	NR1H2	cell-free assay	20 µM	-6
